The text below walks through data of ChEMBL document CHEMBL1145571, “Carboxylic acid isosteres improve the activity of ring-fused 2-pyridones that inhibit pilus biogenesis in E. coli” (Bioorg Med Chem Lett, 2008).

SMILES strings stand for the structures.

The test system of assay [1] is Escherichia coli. The assay is described as follows: Inhibition of P pilus biogenesis in Escherichia coli HB101/pPAP5 assessed as agglutination of erythrocytes at 1.8 mM. In kind it is functional. Summed up:
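E. coli HB101/pPAP5 grown 24 h at 37 °C on TSA containing 1.8 mM compound, 2.5% DMSO and 100 μg/ml ampicillin. Cells scraped off, suspended in PBS pH 7.4 to OD600 = 1.0. 1 ml pelleted at 2000g for 5 min, resuspended in 80 μl PBS, then serially diluted in PBS for hemagglutination read-out.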

Assay [2] concerns the target Chaperone protein PapD (Escherichia coli) (UniProt P15319). The assay can be described thus: Binding affinity to Escherichia coli PapD relative to control. Also noted: concentration or dose not given beside the values.
In assay [3] the test system is Escherichia coli. The assay can be described thus: Inhibition of pili-dependent biofilm formation of Escherichia coli HB101/pPAP5 at 400 uM. In kind it is functional. Also noted: scale not given: the % may be the effect or the level left.
The subject of assay [4] is Escherichia coli. The assay can be described thus: Inhibition of pili-dependent biofilm formation of Escherichia coli HB101/pPAP5. Format: functional, organism-based.

Chaperone protein PapD (Escherichia coli), sequence (P15319 whole entry, looked up): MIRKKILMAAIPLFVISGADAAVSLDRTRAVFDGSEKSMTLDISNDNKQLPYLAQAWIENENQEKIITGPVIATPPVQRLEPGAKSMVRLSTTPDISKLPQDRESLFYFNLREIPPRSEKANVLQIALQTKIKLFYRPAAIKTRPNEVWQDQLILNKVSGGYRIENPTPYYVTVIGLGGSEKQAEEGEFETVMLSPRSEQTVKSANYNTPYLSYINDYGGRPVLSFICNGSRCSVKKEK

Take `O=C(NO)[C@@H]1CSc2c(C3CC3)c(Cc3cccc4ccccc34)cc(=O)n21`: the figures for the Activity (in the assay with Escherichia coli [1]; in assay [2]) were 64 and 52%, respectively.

Consider `C[C@@H](C(=O)O)n1cc(-c2ccccc2)c(Cc2cccc3ccccc23)cc1=O`, for which the Activity in the assay with Escherichia coli [1] stood at 32.

`O=C([O-])[C@@H]1CSc2c(C3CC3)c(Cc3cccc4ccccc34)cc(=O)n21.[Li+]`: the Activity is 45% in the assay with Escherichia coli [3], 8 with Escherichia coli [1] and 71% in assay [2].

Turning to `NC(=O)[C@@H]1CSc2c(-c3ccccc3)c(Cc3cccc4ccccc34)cc(=O)n21`, the Activity in the assay on Escherichia coli [1] turned out to be 64.

`NC(=O)[C@@H]1CSc2c(C3CC3)c(Cc3cccc4ccccc34)cc(=O)n21`: the Activity in the assay with Escherichia coli [1] was 64; in assay [2], 40%.

Take `CS(=O)(=O)NC(=O)[C@@H]1CSc2c(-c3ccccc3)c(Cc3cccc4ccccc34)cc(=O)n21`: in the assay with Escherichia coli [1], the Activity stood at 4.

As for `O=c1cc(Cc2cccc3ccccc23)c(-c2ccccc2)c2n1[C@H](c1nnn[nH]1)CS2`, the Activity in the assay with Escherichia coli [1] came out at 2.

What is called IC50 is the concentration at which inhibition is half-maximal. For `CS(=O)(=O)NC(=O)[C@@H]1CSc2c(C3CC3)c(Cc3cccc4ccccc34)cc(=O)n21`, the Activity in the assay with Escherichia coli [1] stood at 2; in assay [2], 62%. Further, in the assay with Escherichia coli [4], the half-maximal inhibitory concentration (IC50) was 30 µM.

`O=C(NO)[C@@H]1CSc2c(-c3ccccc3)c(Cc3cccc4ccccc34)cc(=O)n21`: the Activity in the assay on Escherichia coli [1] is listed as 128.

Turning to `O=C(NS(=O)(=O)c1ccccc1)[C@@H]1CSc2c(-c3ccccc3)c(Cc3cccc4ccccc34)cc(=O)n21`, in the assay on Escherichia coli [1], the Activity worked out at 4.

As to `O=c1cc(Cc2cccc3ccccc23)c(C2CC2)c2n1[C@H](c1nnn[nH]1)CS2`, the Activity in the assay with Escherichia coli [1] was 4; in assay [2], 67%. This molecule registered an IC50 in the assay with Escherichia coli [4] of 65 µM.

As for `O=C(NS(=O)(=O)c1ccccc1)[C@@H]1CSc2c(C3CC3)c(Cc3cccc4ccccc34)cc(=O)n21`, the values for the Activity (with Escherichia coli [1]; in assay [2]) were 4 and 100%, respectively.

Turning to `C[C@@H](C(=O)[O-])n1cc(C2CC2)c(Cc2cccc3ccccc23)cc1=O.[Li+]`, the Activity in the assay with Escherichia coli [1] worked out at 32; in assay [2], 33%.
